To fix the notation:
B1: tRNA (parent)
chain: GUUCCGUUGGCGUAAUGGUAACGCGUCUCCCUCCUAAGGAGAAGACUGCGGGUUCGAGUCCCGUACGGAACG

This sample holds only a part of the variants without activity. Bounds are passed on as bounds.

This series covers variants of B1. Put plainly: yeast fitness relative to wild type (ratio to wild type); higher = fitter; tRNA-Arg(CCU), competitive growth, 37 C, YPD. The method, boiled down:
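A pool of Saccharomyces cerevisiae strains, each with a tRNA-Arg(CCU) gene variant at the native genomic locus, was competed in YPD at 37°C for 24 hours across six parallel replicates. The variants had been chemically synthesised at a 3% per-site mutation rate over 69 sites, and gene amplicons before and after competition were read by 100-nucleotide paired-end sequencing. Darwinian fitness relative to wild type rested on changes in genotype frequencies. Genotypes required ≥ 100 starting reads, and estimates < 0.5 were set to 0.5.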
As to GUUCCCUUGCCGUAAUGGUAACGCGUCUUGCUCCUAAGGAGAAGUCUGCGGGUUCGAGUCCCGUACGGAACG [G6C G10C C29U C30G A45U], the yeast fitness is no more than 0.5. The figure for GUUCCAUUGGCGUAAUGGUAACGCAUCUCCCUCCUAAGGCGAAGACUGCGGGUUCGCGUCACGUACAGAACG [G6A G25A A40C A57C C61A G67A] is no more than 0.5; for GUUCCGUAGGCGUAAUGGUAACGCGUCUCCCUCCUAAGGAGAAGACUGCGGGUUCGAGUCCCGUGCGGAACG [U8A A65G] it is 0.855; for GUUCCGUUGGAGUACUGGUAACGAGUAUCCCUCCUAAGGACAAGACUGCGGGUUCAAGUCCCGUACGGAACG [C11A A15C C24A C27A G41C G56A] it is 0.542. The same measure for GUUCCGUUGGCGUAAUGGUCACGCGUAUCCCUCCUAAGGAGAAGACUGCGGCUUCGAGUCCCGUACGGAACG [A20C C27A G52C]: 0.595. The figure for GUUCCGUUGGCGUAAUGGUAACGCGUCUCCCUCCUAAGGAGAAGACUACGGGUUCGAGUCCCGCACGGAACG [G48A U64C] is 0.816; for GUUCCGUUGGCGUAAUGGUGACGCGUCUCCCUCCAAAGGAGAAGACUGCGGGUGCGAGUCCCGUACGGAACG [A20G U35A U54G] it is no more than 0.5; for GUUCCGUUGGCGUAAUGGUAACGCGUUUCCCUCCUAAGGAGAAGACUGCGGCUUCGAGUUCCGUACGGAACG [C27U G52C C60U] it is 0.521. Consider GUUCCGUUGGCGUAAUGGCAACGCCUCUCCCUCCUAAGGAGAAGACUGCGGGUCCGAGUCGCGUACGGAACG [U19C G25C U54C C61G], for which the yeast fitness is no more than 0.5. In the case of GAUCCGUUGGCGUAAUGGUUCCGCGUUUCCCUACUAAGGAGAAGACUGCGGGUUCGAGUCCCGUACGGACCG [U2A A20U A21C C27U C33A A70C], the yeast fitness was 0.528.

Regarding GUUCCGUUGGCGUAUUGGUAACGCGUCUCCCUCCUUAGGUGAAGACUGCGGGUUCGAGUCCCGUACGCAACG [A15U A36U A40U G68C], the yeast fitness was found to be 0.643. The figure for GUUCCGUUGGCGUAAUGGUAACGCGUGGCCCUCCUUAGGAGAAGUCUGGGGGUUCGAGUCCCGUACGGAACG [C27G U28G A36U A45U C49G] is no more than 0.5. The same measure for GUUCCGUUGGUGUAGUGGUAACGCGUCUCCCUCCUAAGGAGAAGAAUGCGGGUUCGAGUCCGGUACGAAACG [C11U A15G C46A C62G G68A]: no more than 0.5; for GUUCCGUUGGCGUUAUGGUUACGCGUCUCCCUCCUAAGGAGAAGACUGCGGGUUCGAGUCCCGUACGGAACG [A14U A20U]: 0.588; for GUUCCGUCGGCGUAAUGGUAACGCGUCUCCCUCCUAAGGAGAAGACUGCGGGUUCGAGUCCCGUUCGGAACG [U8C A65U]: 0.957. The same measure for GUUCCGUUGGCGUAAUGGUAACGCGUCUCCCUCCUAAGAAGAAGACUGCGGGUUCGUGUCCCGUACCGAACG [G39A A57U G67C]: 0.555; for GUUCCGUUGGCGUAAUCGCAACGCGUCUCCCUCCUAAGGAGAAGACUGCGGGUUCGAGUCCCGUGCGGAACG [G17C U19C A65G]: 0.573. With GUUCCGUUGGCGUAAUGGUAACGCGUCUCCCUCCUAAGGAAAAGACUGCGGGUUCGCGUCCAGUACGGAACG [G41A A57C C62A], the yeast fitness was no more than 0.5. In the case of GUUCCGUUGGCGUCAUCGUAACGCGACUCCCUCCUAAGGACAAUACUGCGGGUUCGAGUCCCGUACGGAACG [A14C G17C U26A G41C G44U], the yeast fitness is no more than 0.5. The same measure for GUUCCGUUGGCGUAAUGGUAACGCGUCUCCCUCCUAACGAGCAGACUGCGGGUUCGAGUCCCGUACGGAACG [G38C A42C]: 0.595; for GUUCCGUUGGCGUAAUGGUAACGUGUCUCCCUCCUAAGGAGAAGAGUGAGGGUUCGAGUCUCGUACGGAACG [C24U C46G C49A C61U]: no more than 0.5; for GUUCCGUUGGCGUAAUGGUAACGCGUCUCCCUUCUAAGGAGAAGACUGCGGGUUCGAGUCCCGGACGGACCG [C33U U64G A70C]: 0.555. The same measure for GUUCCGAUGGCGUAAUGGUAACGCGUCUCCCGCCUAUGGAGAAGACUGUGGGUUCGAGUCCCGUACGGAACG [U7A U32G A37U C49U]: 0.642; for GUUCCGUUGGCGUAAUGGUAACGCGUCUCCCUCCUAAGGAGAAGACUCCCGGUUCGAGUCCCGUACGGAACG [G48C G50C]: 0.68; for GUUCCGUUGGCGUAAUGGUAACGGGUCUCCCUCCUAAGGAGAAGGCUGCGGGGUCGAGUCCCGUACGGAACG [C24G A45G U53G]: no more than 0.5.

On to GUUCCGUUGGCGUAAUGGUAACGCGUCUCCCUCCUAAGGAGAACACUGCGGCUUCGAGUCCCGUAGGGAACG [G44C G52C C66G], for which the yeast fitness was no more than 0.5. Take GUUCCGUUGGGGUAAUGGUAACGUGUCUCCCUCCUAAGGAGAAGACUACGGGUUCGAGUCCCGUACUGCACG [C11G C24U G48A G67U A69C]: the yeast fitness was no more than 0.5. The same measure for GUUCCGUUGGCGUAAUGGUAACGCGUCUCCCUCCUAAGGAGAAGAUUGCGCGUUCGAGUCCCGUACGGAUCG [C46U G51C A70U]: 0.557; for GUUCCGUUGCCGUAAUGGUAACGCGUCUCCCACCUAAGGAGAAGACUGCGGGUUCGAGUCGCGUACGGAUCG [G10C U32A C61G A70U]: no more than 0.5; for GUUCCGUUGGCGUAAUGGUAACGCGUCACCCUCCUAAGGGGAUGACUGCGGGUUCGAGUCCCGUUUGGAACG [U28A A40G A43U A65U C66U]: no more than 0.5.

Take GUUCCGCUGGCGUAAUGGUAACGCGUCUCCCUCCUAAGGAGAAGACUGCGGGUCCGAGUCCCGUACGGAACG [U7C U54C]: the yeast fitness was found to be 0.821. The same measure for GUUACGUUGGCGUAAUGGUAACCCGUCUCCCUCCUAAGGAGAAGACUGCGGGUUCGAGUCCCGUACGGAACG [C4A G23C]: 0.77; for GUUCCGUUGGCGUAAUGGUAACGCAUCUCCCUCCAAAGGAGAAGACUGCGGAUUCGAGCCCCGUAAAGAACG [G25A U35A G52A U59C C66A G67A]: no more than 0.5; for GUCCCGUCGGAGUAAUGGUAACGCGUCUCCCGCCUAAGGAGAAGACUGCGGGUUCGAGUCAAGUACGGAACG [U3C U8C C11A U32G C61A C62A]: no more than 0.5.

Take GUUCCGUUGGCGUAAUGGUAACGCGUCUACCUCCUAAGGAGAGGACUGCGGGUUCGAGUCCCGUACGGAACG [C29A A43G]: the yeast fitness was determined as 0.645. The same measure for GUUCCGUUGGUGUAAUGGAAACGCGUCUCCCUCCUAAGGAAAAGACUGCGGGUUCGAGUCCCGUUCGGAACG [C11U U19A G41A A65U]: no more than 0.5. The figure for GUUCCGAUGGCGUAAUGGUAACGCGUCUCCCUCGUAAGGAGAAGACUGCGGGUUCGAGUCCAGUACGGAACG [U7A C34G C62A] is 0.696.

For the origin of these results see the RNAGym collection of RNA variant scans (doi:10.1126/science.aae0568).
